From ChEMBL document CHEMBL1782004, “Pyrimidine nucleotides with 4-alkyloxyimino and terminal tetraphosphate δ-ester modifications as selective agonists of the P2Y(4) receptor” (J Med Chem, 2011)
Active and inactive are the calls of the source. The calls are words filed in the database; no cut-off is given here.

Columns and labels:
P2Y purinoceptor 2 [1] = biological target: T1, P2Y purinoceptor 2 (Homo sapiens, UniProt P41231); assay: Agonist activity at human recombinant P2Y2 receptor expressed in human 1321N1 cells assessed as [3H]inositol phosphate production at 10 uM after 30 mins by scintillation proximity assay; type: functional, cell-based
T1 sequence (P41231 whole entry): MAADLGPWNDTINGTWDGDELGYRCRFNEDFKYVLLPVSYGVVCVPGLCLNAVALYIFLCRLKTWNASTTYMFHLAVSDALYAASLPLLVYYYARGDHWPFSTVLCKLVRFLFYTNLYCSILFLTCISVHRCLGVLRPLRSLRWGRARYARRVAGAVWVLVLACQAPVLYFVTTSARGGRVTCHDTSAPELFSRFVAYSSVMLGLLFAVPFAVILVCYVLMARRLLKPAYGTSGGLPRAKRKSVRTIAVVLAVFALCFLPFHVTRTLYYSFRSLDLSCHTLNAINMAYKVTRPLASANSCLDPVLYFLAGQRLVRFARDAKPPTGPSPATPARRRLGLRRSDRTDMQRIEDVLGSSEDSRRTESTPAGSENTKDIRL

P2Y purinoceptor 4 [2] = biological target: T2, P2Y purinoceptor 4 (Homo sapiens, UniProt P51582); assay: Agonist activity at human recombinant P2Y4 receptor expressed in human 1321N1 cells assessed as [3H]inositol phosphate production at 10 uM after 30 mins by scintillation proximity assay; type: functional, cell-based
T2 sequence (P51582 whole entry): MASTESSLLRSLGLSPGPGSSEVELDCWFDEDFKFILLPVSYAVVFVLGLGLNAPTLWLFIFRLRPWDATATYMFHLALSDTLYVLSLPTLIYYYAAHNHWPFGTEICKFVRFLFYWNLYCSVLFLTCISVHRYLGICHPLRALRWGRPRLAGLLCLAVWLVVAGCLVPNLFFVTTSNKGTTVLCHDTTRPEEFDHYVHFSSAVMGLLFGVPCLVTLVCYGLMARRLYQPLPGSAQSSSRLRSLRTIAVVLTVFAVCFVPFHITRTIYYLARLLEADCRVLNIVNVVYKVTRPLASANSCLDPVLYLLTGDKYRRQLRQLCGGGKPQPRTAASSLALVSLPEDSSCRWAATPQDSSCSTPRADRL

P2Y purinoceptor 6 [3] = biological target: T3, P2Y purinoceptor 6 (Homo sapiens, UniProt Q15077); assay: Agonist activity at human recombinant P2Y6 receptor expressed in human 1321N1 cells assessed as [3H]inositol phosphate production at 10 uM after 30 mins by scintillation proximity assay; type: functional, cell-based
T3 sequence (Q15077 whole entry): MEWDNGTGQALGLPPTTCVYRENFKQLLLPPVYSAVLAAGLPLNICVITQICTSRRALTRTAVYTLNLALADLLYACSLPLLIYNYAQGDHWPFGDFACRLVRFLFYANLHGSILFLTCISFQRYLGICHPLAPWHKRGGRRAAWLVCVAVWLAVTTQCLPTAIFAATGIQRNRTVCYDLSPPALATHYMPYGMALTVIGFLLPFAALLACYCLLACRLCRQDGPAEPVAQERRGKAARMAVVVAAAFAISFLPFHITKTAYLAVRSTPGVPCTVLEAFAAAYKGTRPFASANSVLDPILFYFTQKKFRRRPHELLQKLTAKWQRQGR

P2Y purinoceptor 2 [4] = biological target: T1, P2Y purinoceptor 2; assay: Agonist activity at human recombinant P2Y2 receptor expressed in human 1321N1 cells assessed as [3H]inositol phosphate production after 30 mins by scintillation proximity assay; type: functional, cell-based
Procedure, shortened: (§1)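 Stable 1321N1 human astrocytoma lines expressing human P2Y2, P2Y4 or P2Y6 were seeded at 20,000 cells/well two days ahead. Cells were then challenged with agonist in HEPES pH 7.3/HBSS containing LiCl for 30 min at 37°C. The reaction was stopped with ice-cold 50 mM formic acid and [3H]inositol phosphates were read by SPA.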

P2Y purinoceptor 4 [5] = biological target: T2, P2Y purinoceptor 4; assay: Agonist activity at human recombinant P2Y4 receptor expressed in human 1321N1 cells assessed as [3H]inositol phosphate production after 30 mins by scintillation proximity assay; type: functional, cell-based
Procedure, shortened: as §1, with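 “ahead. They were labelled for 16 h with 1.0 μCi myo-[3H]inositol in serum-free, inositol-free DMEM.” for “ahead.”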

P2Y purinoceptor 6 [6] = biological target: T3, P2Y purinoceptor 6; assay: Agonist activity at human recombinant P2Y6 receptor expressed in human 1321N1 cells assessed as [3H]inositol phosphate production after 30 mins by scintillation proximity assay; type: functional, cell-based
Procedure, shortened: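 1321N1 astrocytoma cells stably expressing human P2Y6, seeded 2 days ahead and labelled 16 h with myo-[3H]inositol in serum-free inositol-free DMEM. Agonist added as five-fold concentrate in HEPES pH 7.3/HBSS with 50 mM LiCl, 30 min at 37°C. Stopped with ice-cold 50 mM formic acid. EC50 from four-parameter logistic fit; triplicates, three to six experiments; UDP reference curve.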

P2Y purinoceptor 2 [7] = biological target: T1, P2Y purinoceptor 2; assay: Ratio of EC50 for human recombinant P2Y2 receptor expressed in human 1321N1 cells to EC50 for human recombinant P2Y4 receptor expressed in human 1321N1 cells; type: cell-based
1321-N1 = assay: Ratio of EC50 for human recombinant P2Y6 receptor expressed in human 1321N1 cells to EC50 for human recombinant P2Y4 receptor expressed in human 1321N1 cells; type: cell-based
P2Y purinoceptor 4 [8] = biological target: T2, P2Y purinoceptor 4; assay: Agonist activity at human P2Y4; type: functional
Oocyte = assay: Ratio of EC50 for rat P2Y2 expressed in Xenopus oocytes to EC50 for rat P2Y4 expressed in Xenopus oocytes; type: cell-based
P2Y purinoceptor 2 [9] = biological target: T1, P2Y purinoceptor 2; assay: Agonist activity at human P2Y2; type: functional
[10] = Ratio of EC50 for P2Y4 to EC50 for P2Y2
[11] = Ratio of EC50 for P2Y6 to EC50 for P2Y2

| Compound | Activity (P2Y purinoceptor 6 [3]) | EC50 (P2Y purinoceptor 2 [4]) [nM] | EC50 (P2Y purinoceptor 4 [5]) [nM] | EC50 (P2Y purinoceptor 6 [6]) [nM] | other results |
| --- | --- | --- | --- | --- | --- |
| O=c1ccn([C@@H]2O[C@H](COP(=O)(O)OP(=O)(O)C(Cl)(Cl)P(=O)(O)OP(=O)(O)O[C@H]3O[C@H](CO)[C@@H](O)[C@H](O)[C@H]3O)[C@@H](O)[C@H]2O)c(=O)[nH]1 | inactive | – | – | – | Activity (P2Y purinoceptor 2 [1]): < 50%; Activity (P2Y purinoceptor 4 [2]): inactive |
| O=c1ccn([C@@H]2O[C@H](COP(=O)(O)OP(=O)(O)OP(=O)(O)OP(=O)(O)Oc3cccc(Cl)c3)[C@@H](O)[C@H]2O)c(=O)[nH]1 | – | 840 | – | 3690 | Activity (P2Y purinoceptor 4 [2]): inactive |
| O=c1[nH]/c(=N\OCCCc2ccccc2)ccn1[C@@H]1O[C@H](COP(=O)(O)OP(=O)(O)OP(=O)(O)O)[C@@H](O)[C@H]1O | – | – | – | – | Ratio EC50 (P2Y purinoceptor 2 [7]): 28; Ratio EC50 (1321-N1): 32 |
| O=c1ccn([C@@H]2O[C@H](COP(=O)(O)OP(=O)(O)OP(=O)(O)OP(=O)(O)OC[C@H]3O[C@@H](n4ccc(=O)[nH]c4=O)[C@H](O)[C@@H]3O)[C@@H](O)[C@H]2O)c(=O)[nH]1 [DIQUAFOSOL TETRASODIUM] | – | – | – | – | EC50 (P2Y purinoceptor 4 [8]): 870 nM |
| O=c1ccn([C@@H]2O[C@H](COP(=O)(O)OP(=O)(O)OP(=O)(O)OP(=O)(O)Oc3ccc(Cl)cc3)[C@@H](O)[C@H]2O)c(=O)[nH]1 | – | 6600 | – | – | – |
| CC(C)(C)ONc1ccn([C@@H]2O[C@H](COP(=O)(O)OP(=O)(O)OP(=O)(O)O)[C@@H](O)[C@H]2O)c(=O)n1 | – | 1500 | 2110 | – | – |
| O=c1[nH]/c(=N\OCc2ccccc2)ccn1[C@@H]1O[C@H](COP(=O)(O)OP(=O)(O)OP(=O)(O)OP(=O)(O)O[C@H]2O[C@H](CO)[C@@H](O)[C@H](F)[C@H]2O)[C@@H](O)[C@H]1O | – | 2640 | 670 | 7510 | – |
| O=c1nc(NOCCCc2ccccc2)ccn1[C@@H]1O[C@H](COP(=O)(O)OP(=O)(O)OP(=O)(O)O)[C@@H](O)[C@H]1O | – | 640 | 23 | 740 | – |
| O=P(O)(O)OP(=O)(O)OP(=O)(O)OC[C@H]1O[C@@H](n2cnc3c(O)ncnc32)[C@H](O)[C@@H]1O | – | – | – | – | Ratio EC50 (Oocyte): 13 |
| [N-]=[N+]=N[C@@H]1[C@H](O)[C@@H](COP(=O)(O)OP(=O)(O)OP(=O)(O)O)O[C@H]1n1ccc(=O)[nH]c1=O | – | – | – | – | EC50 (P2Y purinoceptor 2 [9]): 5 µM |
| O=c1ccn([C@@H]2O[C@H](COP(=O)(O)OP(=O)(O)OP(=O)(O)OP(=O)(O)Oc3ccccc3)[C@@H](O)[C@H]2O)c(=O)[nH]1 | inactive | 2760 | – | – | Activity (P2Y purinoceptor 4 [2]): inactive |
| O=c1[nH]/c(=N\OCCc2ccccc2)ccn1[C@@H]1O[C@H](COP(=O)(O)OP(=O)(O)OP(=O)(O)O)[C@@H](O)[C@H]1O | – | – | – | – | Ratio EC50 (P2Y purinoceptor 2 [7]): 16; Ratio EC50 (1321-N1): 17 |
| O=c1ccn([C@@H]2O[C@H](COP(=O)(O)OP(=O)(O)OP(=O)(O)OP(=O)(O)Oc3cccc([N+](=O)[O-])c3)[C@@H](O)[C@H]2O)c(=O)[nH]1 | < 50% | 3330 | 2540 | – | – |
| CONc1ccn([C@@H]2O[C@H](COP(=O)(O)OP(=O)(O)OP(=O)(O)OP(=O)(O)O[C@H]3O[C@H](CO)[C@@H](O)[C@H](F)[C@H]3O)[C@@H](O)[C@H]2O)c(=O)n1 | – | 500 | 310 | 1440 | – |
| O=c1ccn([C@@H]2O[C@H](COP(=O)(O)OP(=O)(O)C(Cl)(Cl)P(=O)(O)O)[C@@H](O)[C@H]2O)c(=S)[nH]1 | inactive | – | – | – | Activity (P2Y purinoceptor 4 [2]): inactive |
| O=c1ccn([C@@H]2O[C@H](COP(=O)(O)OP(=O)(O)C(Cl)(Cl)P(=O)(O)O)[C@@H](O)[C@H]2O)c(=O)[nH]1 | < 50% | 9600 | – | – | Activity (P2Y purinoceptor 4 [2]): inactive |
| O=c1ccn([C@@H]2O[C@H](COP(=O)(O)OP(=O)(O)OP(=O)(O)OP(=O)(O)O[C@H]3O[C@H](CO)[C@@H](O)[C@H](O)[C@H]3O)[C@@H](O)[C@H]2O)c(=O)[nH]1 | – | – | – | – | Ratio EC50 [10]: 7; Ratio EC50 [11]: 26 |
| O=c1ccn([C@@H]2O[C@H](COP(=O)(O)OP(=O)(O)OP(=O)(O)OP(=O)(O)Oc3ccc([N+](=O)[O-])cc3)[C@@H](O)[C@H]2O)c(=O)[nH]1 | < 50% | 4850 | – | – | Activity (P2Y purinoceptor 4 [2]): < 50% |

Further lines, with some results ahead:

| Activity (P2Y purinoceptor 6 [3]) | EC50 (P2Y purinoceptor 2 [4]) [nM] | EC50 (P2Y purinoceptor 4 [5]) [nM] | EC50 (P2Y purinoceptor 6 [6]) [nM] | Compound | other results |
| --- | --- | --- | --- | --- | --- |
| – | 2770 | 620 | 4900 | O=c1ccn([C@@H]2O[C@H](COP(=O)(O)OP(=O)(O)OP(=O)(O)OP(=O)(O)O[C@H]3OC[C@@H](O)[C@H](O)[C@H]3O)[C@@H](O)[C@H]2O)c(=O)[nH]1 | – |
| – | 3720 | 4480 | 12100 | O=c1ccn([C@@H]2O[C@H](COP(=O)(O)OP(=O)(O)OP(=O)(O)OP(=O)(O)O[C@H]3O[C@H](CO)[C@@H](O)[C@H](O)[C@@H]3O)[C@@H](O)[C@H]2O)c(=O)[nH]1 | – |
| – | 490 | 227 | 1650 | O=C(O)[C@H]1O[C@H](OP(=O)(O)OP(=O)(O)OP(=O)(O)OP(=O)(O)OC[C@H]2O[C@@H](n3ccc(=O)[nH]c3=O)[C@H](O)[C@@H]2O)[C@H](O)[C@@H](O)[C@@H]1O | – |
| < 50% | – | – | – | O=c1ccn([C@@H]2O[C@H](COP(=O)(O)OP(=O)(O)OP(=O)(O)OP(=O)(O)O[C@H]3O[C@H](CO)[C@@H](O)[C@H](O)[C@H]3F)[C@@H](O)[C@H]2O)c(=O)[nH]1 | Activity (P2Y purinoceptor 2 [1]): < 50%; Activity (P2Y purinoceptor 4 [2]): < 50% |
| < 50% | – | – | – | COc1cccc(OP(=O)(O)OP(=O)(O)OP(=O)(O)OP(=O)(O)OC[C@H]2O[C@@H](n3ccc(=O)[nH]c3=O)[C@H](O)[C@@H]2O)c1 | Activity (P2Y purinoceptor 2 [1]): < 50%; Activity (P2Y purinoceptor 4 [2]): inactive |
| < 50% | – | – | – | CC(C)(C)O/N=c1/ccn([C@@H]2O[C@H](COP(=O)(O)OP(=O)(O)OP(=O)(O)O)[C@@H](O)[C@H]2O)c(=O)[nH]1 | – |
| – | 770 | 183 | 1170 | O=c1ccn([C@@H]2O[C@H](COP(=O)(O)OP(=O)(O)OP(=O)(O)OP(=O)(O)O[C@H]3O[C@H](CO)[C@@H](O)[C@@H](O)[C@H]3O)[C@@H](O)[C@H]2O)c(=O)[nH]1 | – |
| – | 3900 | 7300 | – | O=c1ccn([C@@H]2O[C@H](COP(=O)(O)OP(=O)(O)OP(=O)(O)OP(=O)(O)O)[C@@H](O)[C@H]2O)c(=O)[nH]1 | – |
| < 50% | – | – | – | COc1ccc(OP(=O)(O)OP(=O)(O)OP(=O)(O)OP(=O)(O)OC[C@H]2O[C@@H](n3ccc(=O)[nH]c3=O)[C@H](O)[C@@H]2O)cc1 | Activity (P2Y purinoceptor 2 [1]): < 50%; Activity (P2Y purinoceptor 4 [2]): < 50% |
| – | 55 | 80 | – | O=c1ccn([C@@H]2O[C@H](COP(=O)(O)OP(=O)(O)OP(=O)(O)O)[C@@H](O)[C@H]2O)c(=O)[nH]1 [URIDINE TRIPHOSPHATE] | – |
| – | 710 | 62 | 950 | O=c1ccn([C@@H]2O[C@H](COP(=O)(O)OP(=O)(O)OP(=O)(O)OP(=O)(O)O[C@H]3O[C@H](CO)[C@@H](O)[C@H](F)[C@H]3O)[C@@H](O)[C@H]2O)c(=O)[nH]1 | Ratio EC50 (P2Y purinoceptor 2 [7]): 11.5; Ratio EC50 (1321-N1): 15.3 |
| – | 940 | – | – | O=c1ccn([C@@H]2O[C@H](COP(=O)(O)OP(=O)(O)OP(=O)(O)OP(=O)(O)O[C@H]3O[C@H](CO)[C@H](O)[C@H](O)[C@H]3O)[C@@H](O)[C@H]2O)c(=O)[nH]1 | – |
| – | 1890 | 910 | 5460 | CC(=O)N[C@H]1[C@@H](OP(=O)(O)OP(=O)(O)OP(=O)(O)OP(=O)(O)OC[C@H]2O[C@@H](n3ccc(=O)[nH]c3=O)[C@H](O)[C@@H]2O)O[C@H](CO)[C@@H](O)[C@@H]1O | – |
| – | 620 | 220 | 1640 | O=c1ccn([C@@H]2O[C@H](COP(=O)(O)OP(=O)(O)OP(=O)(O)OP(=O)(O)O[C@H]3O[C@H](CO)[C@@H](F)[C@H](O)[C@H]3O)[C@@H](O)[C@H]2O)c(=O)[nH]1 | – |
